Columns and labels:
Candida albicans [1] = experiment: Antifungal activity against Candida albicans after 48 to 72 hrs; type: functional
Outline: (§1)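 MFC: after the MIC read, 30-μl aliquots from each well without visible growth were plated onto Sabouraud dextrose agar and incubated at 35°C. Reading was at 48–72 h for yeasts and up to 7 days for molds. MFC was the lowest concentration with no colonies.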

Nakaseomyces glabratus [2] = experiment: Antifungal activity against Candida glabrata after 48 to 72 hrs; type: functional; outline: as §1
Candida parapsilosis [3] = experiment: Antifungal activity against Candida parapsilosis after 48 to 72 hrs; type: functional; outline: as §1
Pichia kudriavzevii [4] = experiment: Antifungal activity against Candida krusei after 48 to 72 hrs; type: functional; outline: as §1
Candida dubliniensis [5] = experiment: Antifungal activity against Candida dubliniensis after 48 to 72 hrs; type: functional; outline: as §1
[6] = test system: Meyerozyma guilliermondii; experiment: Antifungal activity against Candida guilliermondii after 48 to 72 hrs; type: functional; outline: as §1
Clavispora lusitaniae = experiment: Antifungal activity against Candida lusitaniae after 48 to 72 hrs; type: functional; outline: as §1
Cryptococcus neoformans [7] = experiment: Antifungal activity against Cryptococcus neoformans after 48 to 72 hrs; type: functional; outline: as §1
[8] = Toxicity against human erythrocytes assessed as hemolysis; type: cell-based, Erythrocyte
Rhizopus arrhizus [9] = experiment: Antifungal activity against Rhizopus oryzae 05-203111 after 48 to 72 hrs; type: functional
Outline: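 After the broth microdilution MIC read, suspension from every well without visible growth was plated onto Sabouraud dextrose agar and incubated at 35°C, up to 7 days for molds. MFC was taken as the lowest drug concentration with no colonies.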

Candida tropicalis = experiment: Antifungal activity against Candida tropicalis after 24 to 72 hrs by broth microdilution method; type: functional
Outline: (§2)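 Broth microdilution MIC per CLSI M27-A3 (yeasts) or M38-A2 (molds). RPMI 1640 with L-glutamine, without bicarbonate, buffered to pH 7.0 with 0.165 M MOPS. Final test range for the compounds was 0.175–87.5 μM. Incubation at 35°C with visual reading at 24–72 h. MIC was the lowest concentration giving 100% inhibition versus the growth control (azoles 50% or 100%, by organism). Each isolate was run in duplicate in two independent experiments.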

Candida parapsilosis [10] = experiment: Antifungal activity against Candida parapsilosis after 24 to 72 hrs by broth microdilution method; type: functional; conditions: Lodderomyces parapsilosis; outline: as §2
Pichia kudriavzevii [11] = experiment: Antifungal activity against Candida krusei after 24 to 72 hrs by broth microdilution method; type: functional; outline: as §2
Candida dubliniensis [12] = experiment: Antifungal activity against Candida dubliniensis after 24 to 72 hrs by broth microdilution method; type: functional; outline: as §2
[13] = test system: Meyerozyma guilliermondii; experiment: Antifungal activity against Candida guilliermondii after 24 to 72 hrs by broth microdilution method; type: functional; outline: as §2
Aspergillus flavus [14] = experiment: Antifungal activity against Aspergillus flavus ATCC 204304 after 48 to 72 hrs; type: functional; outline: as §1
Exophiala spinifera = experiment: Antifungal activity against Exophiala spinifera 03-200803 after 24 to 72 hrs by broth microdilution method; type: functional
Outline: (§3)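 Mold isolates subcultured on potato dextrose agar, then tested by CLSI M38-A2 broth microdilution in RPMI 1640 (L-glutamine, no bicarbonate) buffered to pH 7.0 with 0.165 M MOPS. Compounds were dissolved in water and tested at a final 0.175–87.5 μM. Plates were incubated at 35°C. MIC was read visually as the lowest concentration giving 100% inhibition versus the growth control. Each isolate was run in duplicate in two independent experiments.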

Fusarium solani = experiment: Antifungal activity against Fusarium solani 04-203102 after 24 to 72 hrs by broth microdilution method; type: functional; outline: as §3
[15] = Antifungal activity against Paecilomyces lilacinus 05-200601 after 24 to 72 hrs by broth microdilution method; type: functional; conditions: Purpureocillium lilacinum; outline: as §3
Rhizopus arrhizus [16] = experiment: Antifungal activity against Rhizopus oryzae 05-203111 after 24 to 72 hrs by broth microdilution method; type: functional; outline: as §3
Aspergillus flavus [17] = experiment: Antifungal activity against Aspergillus flavus ATCC 204304 after 24 to 72 hrs by broth microdilution method; type: functional; outline: as §2
Aspergillus terreus = experiment: Antifungal activity against Aspergillus terreus 05-202844 after 24 to 72 hrs by broth microdilution method; type: functional; outline: as §2
Lomentospora prolificans = experiment: Antifungal activity against Scedosporium prolificans 05-203060 after 24 to 72 hrs by broth microdilution method; type: functional; outline: as §3
Scedosporium apiospermum = experiment: Antifungal activity against Scedosporium apiospermum 05-203100 after 24 to 72 hrs by broth microdilution method; type: functional; outline: as §3
[18] = test system: Cunninghamella bertholletiae; experiment: Antifungal activity against Cunninghamella bertholletiae 99-12187 after 24 to 72 hrs by broth microdilution method; type: functional; outline: as §2
Lichtheimia corymbifera = experiment: Antifungal activity against Absidia corymbifera 04-200170 after 24 to 72 hrs by broth microdilution method; type: functional; outline: as §2
Aspergillus fumigatus = experiment: Antifungal activity against Aspergillus fumigatus ATCC 204305 after 24 to 72 hrs by broth microdilution method; type: functional; outline: as §2
[19] = test system: Cryptococcus gattii species complex; experiment: Antifungal activity against Cryptococcus gattii 05-200122 after 24 to 72 hrs by broth microdilution method; type: functional, Cryptococcus bacillisporus; outline: as §2
Cryptococcus neoformans [20] = experiment: Antifungal activity against Cryptococcus neoformans 05-202523 after 24 to 72 hrs by broth microdilution method; type: functional; outline: as §2
Cryptococcus neoformans [21] = experiment: Antifungal activity against Cryptococcus neoformans ATCC 90112 after 24 to 72 hrs by broth microdilution method; type: functional; outline: as §2
Nakaseomyces glabratus [22] = experiment: Antifungal activity against Candida glabrata 04-202345 after 24 to 72 hrs by broth microdilution method; type: functional; outline: as §2
Candida parapsilosis [23] = experiment: Antifungal activity against Candida parapsilosis 04-202398 after 24 to 72 hrs by broth microdilution method; type: functional; conditions: Lodderomyces parapsilosis; outline: as §2
Pichia kudriavzevii [24] = experiment: Antifungal activity against Candida krusei 04-202328 after 24 to 72 hrs by broth microdilution method; type: functional; outline: as §2
Candida parapsilosis [25] = experiment: Antifungal activity against Candida parapsilosis ATCC 22019 after 24 to 72 hrs by broth microdilution method; type: functional; conditions: Lodderomyces parapsilosis; outline: as §2
Pichia kudriavzevii [26] = experiment: Antifungal activity against Candida krusei ATCC 6258 after 24 to 72 hrs by broth microdilution method; type: functional; outline: as §2
Candida albicans [27] = experiment: Antifungal activity against Candida albicans ATCC 10231 after 24 to 72 hrs by broth microdilution method; type: functional; outline: as §2
Candida albicans [28] = experiment: Antifungal activity against Candida albicans ATCC 90028 after 24 to 72 hrs by broth microdilution method; type: functional; outline: as §2
[29] = Antifungal activity against Exophiala jeanselmei 03-200268 after 24 to 72 hrs by broth microdilution method; type: functional; outline: as §2

MIC (Candida tropicalis): 0.702 µg/mL
MIC50 (Candida tropicalis): 0.75 µg/mL
MIC90 (Candida tropicalis): 0.75 µg/mL
MIC (Candida parapsilosis [10]): > 47 µg/mL
MIC50 (Candida parapsilosis [10]): > 47 µg/mL
MIC90 (Candida parapsilosis [10]): > 47 µg/mL
MIC (Pichia kudriavzevii [11]): 2.25 µg/mL
MIC50 (Pichia kudriavzevii [11]): 2.96 µg/mL
MIC90 (Pichia kudriavzevii [11]): 5.91 µg/mL
MIC (Candida dubliniensis [12]): 0.805 µg/mL
MIC50 (Candida dubliniensis [12]): 0.75 µg/mL
MIC90 (Candida dubliniensis [12]): 0.75 µg/mL
MIC [13]: 0.569 µg/mL
MIC50 [13]: 0.38 µg/mL
MIC90 [13]: 0.75 µg/mL
MIC (Exophiala spinifera): 0.37 µg/mL
MIC (Fusarium solani): 47.3 µg/mL
MIC [15]: > 47.3 µg/mL
MIC (Rhizopus arrhizus [16]): 1.48 µg/mL
MIC (Aspergillus flavus [17]): 23.7 µg/mL
MIC (Aspergillus terreus): 5.9 µg/mL
MIC (Lomentospora prolificans): 1.48 µg/mL
MIC (Scedosporium apiospermum): 2.96 µg/mL
MIC [18]: 47.3 µg/mL
MIC (Lichtheimia corymbifera): > 47.3 µg/mL
MIC (Aspergillus fumigatus): 47.3 µg/mL
MIC [19]: 0.74 µg/mL
MIC (Cryptococcus neoformans [20]): 47.3 µg/mL
MIC (Cryptococcus neoformans [21]): 1.48 µg/mL
MIC (Nakaseomyces glabratus [22]): 1.48 µg/mL
MIC (Candida parapsilosis [23]): 47.3 µg/mL
MIC (Pichia kudriavzevii [24]): 11.8 µg/mL
MIC (Candida parapsilosis [25]): 0.74 µg/mL
MIC (Pichia kudriavzevii [26]): 5.9 µg/mL
MIC (Candida albicans [27]): 1.48 µg/mL
MIC (Candida albicans [28]): 1.48 µg/mL
MIC [29]: 1.48 µg/mL
SMILES: CCCCCc1cc[n+](CCCCCCCCCCCC[n+]2ccc(CCCCC)cc2)cc1.[Cl-].[Cl-]
MFC50 (Candida albicans [1]): 1.48 µg/mL
MFC90 (Candida albicans [1]): 1.48 µg/mL
MFC (Candida albicans [1]; Candida albicans): 0.75 µg/mL
MFC50 (Nakaseomyces glabratus [2]): 1.48 µg/mL
MFC90 (Nakaseomyces glabratus [2]): 1.48 µg/mL
MFC (Nakaseomyces glabratus [2]; Nakaseomyces glabratus): 0.38 µg/mL
MFC50 (Candida parapsilosis [3]): >47 µg/mL
MFC90 (Candida parapsilosis [3]): >47 µg/mL
MFC (Candida parapsilosis [3]; Lodderomyces parapsilosis): > 47 µg/mL
MFC50 (Pichia kudriavzevii [4]): 2.96 µg/mL
MFC90 (Pichia kudriavzevii [4]): 5.91 µg/mL
MFC (Pichia kudriavzevii [4]; Pichia kudriavzevii): 0.38 µg/mL
MFC50 (Candida dubliniensis [5]): 0.75 µg/mL
MFC90 (Candida dubliniensis [5]): 1.48 µg/mL
MFC (Candida dubliniensis [5]; Candida dubliniensis): 0.75 µg/mL
MFC50 [6]: 0.75 µg/mL
MFC90 [6]: 0.75 µg/mL
MFC ([6]; Meyerozyma guilliermondii): 0.38 µg/mL
MFC50 (Clavispora lusitaniae): 1.48 µg/mL
MFC90 (Clavispora lusitaniae): 1.48 µg/mL
MFC (Clavispora lusitaniae; Clavispora lusitaniae): 0.75 µg/mL
MFC50 (Cryptococcus neoformans [7]): 1.48 µg/mL
MFC90 (Cryptococcus neoformans [7]): 47 µg/mL
MFC (Cryptococcus neoformans [7]; Cryptococcus neoformans): 1.48 µg/mL
HC50 [8]: > 129 µM
IC50 [8]: > 48 µM
MFC (Rhizopus arrhizus [9]): 5.9 µg/mL
MFC (Aspergillus flavus [14]): 47.3 µg/mL

— ChEMBL document CHEMBL1629527, “In vitro antifungal activities of bis(alkylpyridinium)alkane compounds against pathogenic yeasts and molds” (Antimicrob Agents Chemother, 2010)
